The text below walks through data of ChEMBL document CHEMBL3271979, “Inhibition of solid tumors by nitrosoureas. 1. Lewis lung carcinoma” (1977).

Active and inactive are the calls of the source. The rule behind the calls is not given here. Where only a bound is given, the exact number is not on record here.

A short description of assay [1]: Antitumor activity against mouse advanced Lewis lung carcinoma allografted in BDF1 mouse assessed as increase in host life span at 21 mg/kg, ip administered as single dose on 7th day post-tumor implantation. In kind it is functional. Particulars: route intraperitoneal. Put shortly:
(§1)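 BDF1 mice (C57Blk/6 × DBA/2) implanted sc by trocar with about 40 mg Lewis lung tumor fragments from bacteriologically sterile donors. Advanced-disease groups held tumors of about 400 mg by day 6-7, sized by caliper (w = ab²/2). Single ip injection on day 7, in water or saline vehicle, at or below the LD10 in normal mice. Tumors measured at least twice weekly.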

Assay [2] concerns Mus musculus. Kind of assay: Antitumor activity against mouse advanced Lewis lung carcinoma allografted in ip dosed BDF1 mouse assessed as complete regression of established tumor administered as single dose on day 6 or 7 post-tumor implantation. In kind it is functional, organism-based. Summed up: (§2)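 BDF1 mice (C57Blk/6 × DBA/2) implanted sc by trocar with Lewis lung tumor fragments of about 40 mg, taken only from bacteriologically sterile donor tumors. Mice bearing tumors of about 400 mg (day 6-7) were selected. Each received a single ip dose on day 7, at or below the LD10 in normal mice. Groups were of 10 mice. Tumor weight was taken from calipers as w = ab²/2, measured at least twice weekly. Matched non-tumor mice served as toxicity controls.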

The nature of assay [3]: Antitumor activity against mouse advanced Lewis lung carcinoma allografted in BDF1 mouse assessed as increase in host life span at 48 mg/kg, ip administered as single dose on 7th day post-tumor implantation. It is filed as functional. Particulars: route intraperitoneal. Put shortly: as §1
In assay [4] the test system is Mus musculus. Put plainly: Antitumor activity against mouse advanced Lewis lung carcinoma allografted in BDF1 mouse assessed as complete regression of established tumor at 32 mg/kg, ip administered as single dose on 7th day post-tumor implantation. It is filed as functional, organism-based. Further details: dose 32 mg/kg. Put shortly:
as §1

For assay [5], the system named is Mus musculus. Put plainly: Antitumor activity against mouse advanced Lewis lung carcinoma allografted in ip dosed BDF1 mouse assessed as disease cure administered as single dose on day 6 or 7 post-tumor implantation. In kind it is functional, organism-based. Put shortly: as §2
Assay [6] concerns Mus musculus. Put plainly: Antitumor activity against mouse advanced Lewis lung carcinoma allografted in BDF1 mouse assessed as complete regression of established tumor at 21 mg/kg, ip administered as single dose on 7th day post-tumor implantation. On the set-up: dose 21 mg/kg. It is filed as functional, organism-based. Summed up: as §2
Assay [7] is described as follows: Antitumor activity against mouse early Lewis lung carcinoma allografted in BDF1 mouse assessed as time delay in tumor growth at 48 mg/kg, ip administered as single dose on 1 or 2 days post-tumor implantation. It is filed as functional. Particulars: route intraperitoneal. Summed up:
(§3)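 BDF1 mice (C57Blk/6 × DBA/2) implanted sc by trocar with ~40 mg Lewis lung tumor fragments from bacteriologically sterile donors. A single ip dose was given on day 1 or 2, as a solution or suspension in water or saline with suspending agent, at ≤0.5 ml. Tumors were measured by caliper at least twice weekly, with weight = ab²/2. Delay was taken as the days for the tumor to reach 1 g.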

For assay [8], the system named is Mus musculus. Kind of assay: Antitumor activity against mouse advanced Lewis lung carcinoma allografted in BDF1 mouse assessed as disease cure at 21 mg/kg, ip administered as single dose on 7th day post-tumor implantation measured for 80 days post-drug treatment. It is filed as functional, organism-based. Further details: dose 21 mg/kg. Put shortly: as §2
A short description of assay [9]: Antitumor activity against mouse advanced Lewis lung carcinoma allografted in BDF1 mouse assessed as increase in host life span at 32 mg/kg, ip administered as single dose on 7th day post-tumor implantation. The conditions noted are these: route intraperitoneal. In kind it is functional. Summed up:
as §1

Assay [10] concerns Mus musculus. Kind of assay: Antitumor activity against mouse advanced Lewis lung carcinoma allografted in BDF1 mouse assessed as complete regression of established tumor at 48 mg/kg, ip administered as single dose on 7th day post-tumor implantation. In kind it is functional, organism-based. Further details: dose 48 mg/kg. Put shortly:
as §2

Assay [11] in a line: Antitumor activity against mouse advanced Lewis lung carcinoma allografted in ip dosed BDF1 mouse assessed as increase in host lifespan administered as single dose on day 6 or 7 post-tumor implantation. In kind it is functional. Put shortly: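 Advanced Lewis lung model: about 40 mg fragments implanted sc by trocar into BDF1 mice, and mice with tumors of about 400 mg (day 6-7) selected. Tumor weight from calipers, w = ab²/2. Agent given as one ip dose in distilled water or physiological saline. Nontumor-bearing mice received matching doses as toxicity controls.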

Assay [12] in a line: Antitumor activity against mouse early Lewis lung carcinoma allografted in BDF1 mouse assessed as increase in host life span at 48 mg/kg, ip administered as single dose on 1 or 2 days post-tumor implantation. In kind it is functional. Particulars: route intraperitoneal. Put shortly:
(§4)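 BDF1 mice (C57Blk/6 × DBA/2) implanted sc by trocar with ~40 mg Lewis lung tumor fragments from bacteriologically sterile donor tumors. Single ip dose on day 1 or 2, as a solution or suspension in water (CMC or gum acacia) or saline (HPC or Tween 80). Read-out is […]. Same-dose toxicity controls were run in nontumor-bearing mice.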

Assay [13] can be described thus: Antitumor activity against mouse early Lewis lung carcinoma allografted in BDF1 mouse assessed as time delay in tumor growth at 21 mg/kg, ip administered as single dose on 1 or 2 days post-tumor implantation. In kind it is functional. Particulars: route intraperitoneal. Put shortly:
as §3

The test system of assay [14] is Mus musculus. Put plainly: Antitumor activity against mouse advanced Lewis lung carcinoma allografted in BDF1 mouse assessed as disease cure at 32 mg/kg, ip administered as single dose on 7th day post-tumor implantation measured for 80 days post-drug treatment. It is filed as functional, organism-based. On the set-up: dose 32 mg/kg. Summed up:
as §2

Assay [15] can be described thus: Antitumor activity against mouse early Lewis lung carcinoma allografted in BDF1 mouse assessed as increase in host life span at 21 mg/kg, ip administered as single dose on 1 or 2 days post-tumor implantation. In kind it is functional. The conditions noted are these: route intraperitoneal. Summed up:
as §4

Assay [16] concerns Mus musculus. Kind of assay: Antitumor activity against mouse advanced Lewis lung carcinoma allografted in BDF1 mouse assessed as disease cure at 48 mg/kg, ip administered as single dose on 7th day post-tumor implantation measured for 80 days post-drug treatment. It is filed as functional, organism-based. Further details: dose 48 mg/kg. Summed up:
as §2

A short description of assay [17]: Antitumor activity against mouse early Lewis lung carcinoma allografted in BDF1 mouse assessed as time delay in tumor growth at 38 mg/kg, ip administered as single dose on 1 or 2 days post-tumor implantation. It is filed as functional. The conditions noted are these: route intraperitoneal. Summed up: as §3
The nature of assay [18]: Antitumor activity against mouse early Lewis lung carcinoma allografted in ip dosed BDF1 mouse assessed as disease cure administered as single dose on 1 or 2 days post-tumor implantation measured for 80 days post-drug treatment. It is filed as functional. Put shortly: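 BDF1 mice implanted sc by trocar with ~40 mg Lewis lung fragments from sterile donor tumors. A single ip dose was given on day 1 or 2 after implant, in water or saline vehicle. Cures were scored in animals observed for at least 80 days after treatment. Drug-toxicity controls were matched non-tumor-bearing mice monitored for body weight and deaths.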

Assay [19] is described as follows: Antitumor activity against mouse early Lewis lung carcinoma allografted in BDF1 mouse assessed as time delay in tumor growth at 25 mg/kg, ip administered as single dose on 1 or 2 days post-tumor implantation. It is filed as functional. Particulars: route intraperitoneal. Summed up:
as §3

Assay [20] is described as follows: Antitumor activity against mouse early Lewis lung carcinoma allografted in BDF1 mouse assessed as increase in host life span at 25 mg/kg, ip administered as single dose on 1 or 2 days post-tumor implantation. It is filed as functional. The conditions noted are these: route intraperitoneal. Summed up:
as §4

A short description of assay [21]: Ratio of ED50 for antitumor activity against mouse L1210 cells allografted in ip dosed mouse to LD10 for mouse.
Assay [22] in a line: Antitumor activity against mouse early Lewis lung carcinoma allografted in BDF1 mouse assessed as increase in host life span at 38 mg/kg, ip administered as single dose on 1 or 2 days post-tumor implantation. It is filed as functional. The conditions noted are these: route intraperitoneal. Summed up:
as §4

A short description of assay [23]: Antitumor activity against mouse early Lewis lung carcinoma allografted in BDF1 mouse assessed as time delay in tumor growth at 113 mg/kg, ip administered as single dose on 1 or 2 days post-tumor implantation. In kind it is functional. The conditions noted are these: route intraperitoneal. Summed up:
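Sc trocar implants of about 40 mg Lewis lung fragments in BDF1 mice. A single ip injection was given on day 1 or 2, in water or physiological saline, at ≤0.5 ml. Tumor size came from caliper length and width as w = ab²/2, measured at least twice weekly. Growth delay is the extra days taken to reach 1 g, compared with untreated controls.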

The nature of assay [24]: Antitumor activity against mouse early Lewis lung carcinoma allografted in BDF1 mouse assessed as increase in host life span at 113 mg/kg, ip administered as single dose on 1 or 2 days post-tumor implantation. In kind it is functional. Particulars: route intraperitoneal. Put shortly: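 Early disease: BDF1 mice carrying sc trocar implants of about 40 mg Lewis lung fragments. One ip dose given on day 1 or 2 after implant, in distilled water or saline, at ≤0.5 ml. Endpoints were % increase in life-span of dying animals and delay in days for the primary tumor to reach 1 g. Untreated controls served as reference.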

Assay [25] is described as follows: Antitumor activity against mouse early Lewis lung carcinoma allografted in BDF1 mouse assessed as time delay in tumor growth at 50 mg/kg, ip administered as single dose on 1 or 2 days post-tumor implantation. It is filed as functional. Particulars: route intraperitoneal. Put shortly:
as §3

Assay [26] in a line: Antitumor activity against mouse early Lewis lung carcinoma allografted in BDF1 mouse assessed as increase in host life span at 50 mg/kg, ip administered as single dose on 1 or 2 days post-tumor implantation. It is filed as functional. Particulars: route intraperitoneal. Summed up: as §4
The nature of assay [27]: Antitumor activity against mouse early Lewis lung carcinoma allografted in BDF1 mouse assessed as time delay in tumor growth at 30 mg/kg, ip administered as single dose on 1 or 2 days post-tumor implantation. It is filed as functional. The conditions noted are these: route intraperitoneal. Put shortly: as §3
A further assay concerns L1210. Put plainly: Antitumor activity against mouse L1210 cells allografted in ip dosed mouse assessed as disease cure administered as single dose. It is filed as functional, organism-based.
A short description of assay [28]: Antitumor activity against mouse early Lewis lung carcinoma allografted in BDF1 mouse assessed as increase in host life span at 30 mg/kg, ip administered as single dose on 1 or 2 days post-tumor implantation. It is filed as functional. Particulars: route intraperitoneal. Put shortly: as §4
The nature of assay [29]: Antitumor activity against mouse early Lewis lung carcinoma allografted in BDF1 mouse assessed as increase in host life span at 45 mg/kg, ip administered as single dose on 1 or 2 days post-tumor implantation. It is filed as functional. The conditions noted are these: route intraperitoneal. Summed up: as §4
Assay [30] can be described thus: Antitumor activity against mouse early Lewis lung carcinoma allografted in BDF1 mouse assessed as time delay in tumor growth at 45 mg/kg, ip administered as single dose on 1 or 2 days post-tumor implantation. In kind it is functional. The conditions noted are these: route intraperitoneal. Put shortly: as §3

As for `CC(=O)OC[C@H]1CC[C@H](NC(=O)N(CCF)N=O)CC1`, the ILS at 21 mg/kg in assay [1] is 26%; in assay [15], 24%. In addition, the inhibition result in the assay on Mus musculus [2], in the assay on Mus musculus [4], with Mus musculus [6] and with Mus musculus [10] was “inactive” each time. Also, the values for the ILS at 48 mg/kg in [3] and in assay [12] were 26% and 7%, respectively. Also, the result with Mus musculus [5], with Mus musculus [8], in the assay with Mus musculus [14] and with Mus musculus [16] was inactive. In addition, the values for the Time in assay [7] and in [13] were 12 days and 1.3 days, respectively. Also, the ILS at 32 mg/kg in assay [9] amounted to 13%. In addition, in [11], the ILS is reported as >25%.
For `O=NN(CCCl)C(=O)N[C@H]1CC[C@@H](CC(=O)O)CC1`, the inhibition result in the assay on Mus musculus [2] is “inactive”. Besides, the Time was found to be 9.2 days in [17] and 8.2 days in assay [19]. Further, the Activity in assay [18] is >50%. Moreover, the ILS at 25 mg/kg in assay [20] is 59%. For the same compound, the Ratio in [21] was 0.4. Moreover, the ILS in assay [11] is recorded as <25%. For the same compound, the ILS at 38 mg/kg in assay [22] was 42%.
As to `C[C@@H]1CCC[C@@H](NC(=O)N(CCCl)N=O)C1` (relative stereo), the inhibition entry with Mus musculus [2] was “inactive”. For the same compound, the results for the Time in assay [23] and in [25] were 6.1 days and 4 days, respectively. Moreover, the Activity in assay [18] turned out to be 10%. For the same compound, in assay [24], the ILS at 113 mg/kg came out at 50%. Also, the Ratio in [21] came to 0.4. The ILS in [11] is reported as <25%. Moreover, the ILS at 50 mg/kg in assay [26] turned out to be 47%.
In the case of `O=NN(CCCl)C(=O)N[C@H]1CC[C@@H](O)CC1`, in the assay with Mus musculus [2], the inhibition entry was “inactive”. The Time turned out to be 5.1 days in assay [27] and 18 days in assay [30]. Besides, in assay [18], the Activity is 10%. Moreover, in the assay with L1210, the result was inactive. Also, in assay [28], the ILS at 30 mg/kg is 92%. The ILS at 45 mg/kg in [29] stood at 110%. Moreover, the ILS in assay [11] is listed as <25%.

Broadly, the ILS is the gain in survival time of treated over control animals, in per cent.
